For 21 compounds, IC50 results are on record in ChEMBL document CHEMBL4138218, “Potent aromatase inhibitors and molecular mechanism of inhibitory action” (Eur J Med Chem, 2018).

The target of one test is T1, Aromatase (Homo sapiens, UniProt P11511).
T1 sequence (P11511 whole entry): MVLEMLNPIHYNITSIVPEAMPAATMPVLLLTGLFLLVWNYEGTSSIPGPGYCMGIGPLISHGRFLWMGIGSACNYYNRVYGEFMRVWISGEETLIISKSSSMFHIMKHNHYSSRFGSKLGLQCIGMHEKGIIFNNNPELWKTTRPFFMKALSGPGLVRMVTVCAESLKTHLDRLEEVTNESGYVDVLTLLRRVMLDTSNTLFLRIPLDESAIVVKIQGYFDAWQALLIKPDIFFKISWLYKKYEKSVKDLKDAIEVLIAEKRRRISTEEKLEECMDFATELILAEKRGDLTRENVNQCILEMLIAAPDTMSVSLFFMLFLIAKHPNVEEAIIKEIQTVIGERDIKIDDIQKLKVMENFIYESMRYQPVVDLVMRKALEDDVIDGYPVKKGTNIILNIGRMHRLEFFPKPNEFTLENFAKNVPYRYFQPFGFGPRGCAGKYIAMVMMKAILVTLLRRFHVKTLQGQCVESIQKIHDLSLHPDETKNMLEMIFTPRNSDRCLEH
Briefly: Inhibition of human aromatase using androstenedione as substrate and NADPH preincubated for 24 hrs followed by substrate addition measured after 24 hrs by ELISA. The method, boiled down:
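Enzyme was a microsomal pellet from human placenta: tissue homogenized in TES buffer (20 mM TES, 1 mM EDTA, 0.15 M KCl, 0.1 mM PMSF, pH 7.4), spun at 10,000 g for 25 min then 100,000 g for 75 min at 4 °C, resuspended with 0.25 M sucrose, stored at −80 °C. Androstenedione substrate with NADPH; estrone quantified by ELISA against a standard curve. Triplicates, mean IC50.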

Another test has as its system MCF7. Briefly: Cytotoxicity against human MCF7 cells after 48 hrs by MTT assay. The format is cell-based. The settings on record: MCF7, 48 h. The method in brief:
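MCF-7 cells in DMEM with 10% FBS and 1% penicillin-streptomycin at 37 °C, 5% CO2. Seeded at 4,000 cells/well and left overnight, then exposed to a range of concentrations for 48 h. Medium replaced with fresh medium containing MTT (5 mg/ml) for 4 h, formazan dissolved in DMSO, absorbance read at 490 nm. IC50 computed from the curves.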
For orientation: Tetrazolium dyes change colour on reduction, which living cells bring about.

Turning to `COc1ccc2c(Cn3ccnc3)c(-c3ccc(F)cc3)[nH]c2c1`, the IC50 against Aromatase is 0.109 µM; with MCF7, greater than 1000 µM.
As to `COc1ccc(-c2[nH]c3cc(Cl)ccc3c2Cn2cncn2)cc1`, the IC50 against Aromatase is 0.196 µM; in the test on MCF7 it was 14.4 µM.
For `Fc1ccc(-c2[nH]c3cc(Cl)ccc3c2Cn2ccnc2)cc1` the same measures were 0.0323 µM and 41.5 µM.
Consider `COc1ccc2c(Cn3cncn3)c(-c3ccc(F)cc3)[nH]c2c1`, for which the IC50 on Aromatase worked out at 0.238 µM; in the test on MCF7, 12.2 µM.
With `N#Cc1ccc(C(c2ccc(C#N)cc2)n2cncn2)cc1` [LETROZOLE], the IC50 with MCF7 came to 4.73 µM.
For the compound `Fc1ccc(-c2[nH]c3cc(Cl)ccc3c2Cn2cncn2)cc1`, the IC50 against Aromatase is 0.0969 µM; in the test on MCF7, 625 µM.
For `COc1ccc2c(Cn3ccnc3)c(-c3ccc(Cl)cc3)[nH]c2c1` the same measures were 1.06 µM and greater than 1000 µM.
As to `COc1ccc(-c2[nH]c3cc(F)ccc3c2Cn2cncn2)cc1`, the IC50 at Aromatase is 0.0141 µM; in the test with MCF7, 325 µM.
For `Clc1ccc(-c2[nH]c3cc4c(cc3c2Cn2cncn2)OCO4)cc1` the same measures were 0.677 µM and 354 µM.
The matching figures for `Clc1ccc(-c2[nH]c3cc(Cl)ccc3c2Cn2ccnc2)cc1`: 0.261 µM and greater than 1000 µM.
For `Fc1ccc2c(Cn3ccnc3)c(-c3ccc(Cl)cc3)[nH]c2c1` the same measures were 0.0829 µM and 45 µM.
As for `COc1ccc(-c2[nH]c3cc(F)ccc3c2Cn2ccnc2)cc1`, the IC50 on Aromatase is 0.0361 µM; in the test on MCF7, greater than 1000 µM.
As for `Fc1ccc(-c2[nH]c3cc4c(cc3c2Cn2cncn2)OCO4)cc1`, the IC50 against Aromatase is 0.0583 µM; with MCF7, 334 µM.
For `Fc1ccc(-c2[nH]c3cc(F)ccc3c2Cn2cncn2)cc1` the same measures were 0.0544 µM and greater than 1000 µM.
Regarding `Fc1ccc(-c2[nH]c3cc(F)ccc3c2Cn2ccnc2)cc1`, the IC50 stood at 0.0512 µM on Aromatase and 83.2 µM with MCF7.
The matching figures for `Clc1ccc(-c2[nH]c3cc4c(cc3c2Cn2ccnc2)OCO4)cc1`: 2.64 µM and greater than 1000 µM.
`COc1ccc(-c2[nH]c3cc(Cl)ccc3c2Cn2ccnc2)cc1`: the IC50 against Aromatase is 0.277 µM; in the test with MCF7, greater than 1000 µM.
The matching figures for `Clc1ccc(-c2[nH]c3cc(Cl)ccc3c2Cn2cncn2)cc1`: 0.208 µM and 382 µM.
`Fc1ccc2c(Cn3cncn3)c(-c3ccc(Cl)cc3)[nH]c2c1`: the IC50 was 0.217 µM on Aromatase and greater than 1000 µM in the test on MCF7.
The matching figures for `Fc1ccc(-c2[nH]c3cc4c(cc3c2Cn2ccnc2)OCO4)cc1`: 0.211 µM and greater than 1000 µM.
Take `COc1ccc2c(Cn3cncn3)c(-c3ccc(Cl)cc3)[nH]c2c1`: the IC50 at Aromatase amounted to 7.77 µM; in the test with MCF7, 612 µM.

As a reminder, the IC50 is the concentration at which inhibition is half-maximal.
